Assay results reported in PubChem BioAssay.
Records with an inconclusive call do not appear. The source made the active and inactive calls.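 The calls were made as follows, unless noted: active = viability at or below 27.92% in each of two runs, the all-compound median minus 4 SD; inconclusive = no clear call, values can overlap the other calls; inactive = the rest.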

How the values were obtained:
[1] = S. cerevisiae growth inhibition in permissive medium (OD615), pilot counter-assay for S. cerevisiae lifespan shortening project, permissive growth control (AID 705;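 active = growth inhibition above 25% in both replicates, a cutoff set 3 SD above the mean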); details: OD615, 24 h, at 10 µM, active compounds read high
Outline: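 Material: engineered DeaD yeast; Compound: one dose 10 µM, DMSO 0.25% final; Detection: absorbance (optical density) at 615 nm; Buffer or medium: permissive raffinose/galactose medium; Timing: 24 h exposure, 30 °C.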

[2] = S. cerevisiae growth inhibition in restrictive medium, OD615, pilot screen, restrictive growth control, yeast lifespan reduction project (AID 706;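 active = growth inhibition above a set limit, 3 SD over mean compound inhibition, in both replicates, cut at about 43% in these data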;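 also: modified DeaD lifespan yeast strain shifted to restrictive glucose medium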); details: OD615, 48 h, at 10 µM, active compounds read high
Outline: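 Buffer or medium: restrictive glucose medium (CSMM-D); test system: modified S. cerevisiae; doses: single dose of 10 µM compound final, 0.25% DMSO; schedule: 48 h compound exposure at 30 °C; detection: absorbance (optical density) measured at 615 nm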

[3] = doxorubicin toxicity protection in MRP-1 cells – H69AR cells, CellTiter-Glo, duplicate, MRP-1 activator project, pilot screen (AID 807;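 active = viability increase at or above a cutoff of the median across tested compounds plus 3 SD, cut at about 8.5% in these data, passing the limit was not always enough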;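 also: compound pretreatment 18-22 h then 72 h combined with doxorubicin; 0% = doxorubicin alone and 100% = vehicle without doxorubicin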); details: H69AR viability with doxorubicin, CellTiter-Glo luminescence; at 10 µM; active compounds read high
[4] = viability of HCT116 without oncogenic beta-catenin – human colon tumor cells, pilot screen (AID 823;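 active = cell viability at or below a set limit in both duplicate runs, the limit being the all-compound median minus 4 SD, cut at about 23% in these data, passing the limit was not always enough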;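 also: 0% = wells killed by 20 µM Hyamine and 100% = untreated DMSO cell wells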); details: HCT116 beta-catenin knockout viability, CellTiter-Glo, 60 h; at 10 µM; active compounds read low
[5] = viability of PTEN-null HCT116 cells – cell-based, HCT116 clonal line, CellTiter-Glo, pilot screen (AID 824); details: HCT116 PTEN-deleted viability, 60 h, at 10 µM, active compounds read low;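 also: 0% = 20 µM Hyamine control and 100% = vehicle cell control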
[6] = RAM pathway blockade in budding yeast – dse1pr::URA3 reporter, 5-FOA selection, pilot screen (AID 869;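 active = inhibition over a set limit, the all-compound mean plus 3 SD, in both replicate runs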;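 also: 0% = DMSO wells with no growth and 100% = 10 µM 1-NA-PP1 with full growth; RAM network block rescues cells from 5-FOA so hits raise OD615 growth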); details: S. cerevisiae dse1pr::URA3 5-FOA growth, OD615, 2 d; at 10 µM; active compounds read high; strain carries analog-sensitive mutant Cbk1 kinase
[7] = RAM signaling pathway blockade in yeast – S. cerevisiae, Pdr1DBD-CYC8 efflux-inhibited sensitized strain, primary screen (AID 1298;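 active = RAM network inhibition above 8.4% in each of two replicates, 3 SD over the compound average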;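 also: 0% = DMSO untreated cells without growth and 100% = 10 µM 1-NA-PP1 full growth; higher means more yeast growth rescued from 5-FOA killing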); details: S. cerevisiae cbk1-as DSE1-URA3 strain, 5-FOA growth OD615, 2 d; at 50 µM; active compounds read high

CCCC(=O)Nc1nc2ccc(S(=O)(=O)N3CCCCC3)cc2s1
inactive: growth inhibition [1] -20.7% | growth inhibition [2] -19.5% | viability increase [3] -6.94% | viability [4] 32.5% | viability [5] 37.3% | inhibition [6] 1.27% | RAM network inhibition [7] 1.93%

COC(=O)C1C(=O)CC(C)(O)C(C(=O)OC)C1c1ccc2c(c1)OCO2 (configuration not stated)
inactive: growth inhibition [1] -10.3% | growth inhibition [2] -17% | viability increase [3] 0.03% | viability [4] 92.3% | viability [5] 98.5% | inhibition [6] 1.74% | RAM network inhibition [7] 0.48%

CN(C)CCN(Cc1ccccc1)c1ccnc(N(C)C)c1C#N
inactive: growth inhibition [1] -13.2% | growth inhibition [2] -17.6% | viability increase [3] -4.22% | viability [4] 85.2% | viability [5] 89.5% | inhibition [6] 1.11% | RAM network inhibition [7] 2.08%

Cc1nc(SCC(=O)Nc2cccc(Cl)c2)n[nH]1
inactive: growth inhibition [1] -4.9% | growth inhibition [2] -4.81% | viability increase [3] -1.48% | viability [4] 97% | viability [5] 97.7% | inhibition [6] 0.56% | RAM network inhibition [7] -0.63%

CC(=O)N1CCc2c(sc(NC(=O)C3CC3)c2-c2nc3ccccc3s2)C1
inactive: growth inhibition [1] 0.95% | growth inhibition [2] -2.89% | viability increase [3] -3.03% | viability [4] 65.4% | viability [5] 63.4% | inhibition [6] 1.99% | RAM network inhibition [7] 4.93%

CC1=CC(C)(C)Nc2ccc(OC(=O)c3ccco3)cc21
inactive: growth inhibition [1] 1.4% | growth inhibition [2] -5.68% | viability increase [3] -7.71% | inhibition [6] 0.475% | RAM network inhibition [7] 0.98%
active: viability [4] 0.49% | viability [5] 0.6%

COc1ccc(S(=O)(=O)Cc2ccc(C(=O)N3CCc4ccccc4C3)o2)cc1
inactive: growth inhibition [1] -5.74% | growth inhibition [2] -5.21% | viability increase [3] -0.44% | viability [4] 92.7% | viability [5] 94.1% | inhibition [6] 0.315% | RAM network inhibition [7] 7.28%

O=C(c1ccccc1)c1ccc2nc(N3CCCCC3)c3nncn3c2c1
inactive: growth inhibition [1] 12.4% | viability increase [3] -3.48% | viability [4] 45.4% | viability [5] 56.4% | inhibition [6] 2.53% | RAM network inhibition [7] 4.08%
active: growth inhibition [2] 57.7%

CCOC(=O)C1CCN(c2c(N3CCN(Cc4ccccc4)CC3)c(=O)c2=O)CC1
inactive: growth inhibition [1] -4.1% | growth inhibition [2] -4.49% | viability increase [3] -0.78% | viability [4] 90.5% | viability [5] 86.3% | inhibition [6] 1.52% | RAM network inhibition [7] 6.15%

O=C1Nc2ccccc2C(O)(C(=O)N2CCCCC2)N1c1ccccc1 (configuration not stated)
inactive: growth inhibition [1] -10.5% | growth inhibition [2] -20.2% | viability increase [3] -1.87% | viability [4] 98.9% | viability [5] 92.2% | inhibition [6] 2.2% | RAM network inhibition [7] 7.2%

CCOC(=O)c1[nH]c2ccccc2c1NC(=O)c1ccc(Br)o1
inactive: growth inhibition [1] -6.18% | growth inhibition [2] -1.93% | viability increase [3] -3.95% | viability [4] 70.3% | viability [5] 69.9% | inhibition [6] 0.96% | RAM network inhibition [7] 7.09%

O=C(NC1CCS(=O)(=O)C1)c1ccccc1C(=O)c1ccccc1 (configuration not stated)
inactive: growth inhibition [1] -15.2% | growth inhibition [2] -9.07% | viability increase [3] -0.35% | viability [4] 102% | viability [5] 99.1% | inhibition [6] 2.46% | RAM network inhibition [7] 9.61%

COc1ccc(CN2CCN(C(=O)c3cccs3)CC2)cc1Br
inactive: growth inhibition [1] -11.5% | growth inhibition [2] -13.4% | viability increase [3] -1.27% | viability [4] 85.4% | viability [5] 87.9% | inhibition [6] 0.72% | RAM network inhibition [7] 2.53%

CCOc1ccc(N2CC(=O)SC2=S)cc1
inactive: growth inhibition [1] -6.07% | growth inhibition [2] -0.73% | viability increase [3] 1.09% | viability [4] 96.3% | viability [5] 95.9% | inhibition [6] 0.425% | RAM network inhibition [7] 7.05%

CCc1nnc(NC(=O)CSc2nccn2-c2cccc(C)c2C)s1
inactive: growth inhibition [1] 2.46% | growth inhibition [2] 32.5% | viability increase [3] -5.37% | viability [4] 46.2% | viability [5] 42.9% | inhibition [6] 0.935% | RAM network inhibition [7] 1.37%

CCOC(=O)C(CCC#N)(CCC#N)C(=O)OCC
inactive: growth inhibition [1] -11.9% | growth inhibition [2] -5.42% | viability increase [3] -0.16% | viability [4] 95.9% | viability [5] 102% | inhibition [6] 0.445% | RAM network inhibition [7] 5.31%

O=C(CNS(=O)(=O)c1cccc2nsnc12)NCc1ccc(Cl)cc1
inactive: growth inhibition [1] -2.9% | growth inhibition [2] -2.34% | viability increase [3] -4.44% | viability [4] 88% | viability [5] 91.5% | inhibition [6] 0.415% | RAM network inhibition [7] 4.28%

Cc1nc(Nc2nc3ccccc3o2)nc2c1CCC2
inactive: growth inhibition [1] 9.76% | growth inhibition [2] 16.7% | viability increase [3] -1.82% | viability [4] 77.7% | viability [5] 76% | inhibition [6] 0.225% | RAM network inhibition [7] -0.26%

O=C(O)c1ccc(F)c(S(=O)(=O)Nc2ccccc2)c1
inactive: growth inhibition [1] -3.28% | growth inhibition [2] -2.19% | viability increase [3] 1.08% | viability [4] 96.2% | viability [5] 101% | inhibition [6] -0.93% | RAM network inhibition [7] -0.06%

CN(c1nnc(N)s1)C1CCCCC1
inactive: growth inhibition [1] 1.35% | growth inhibition [2] 14% | viability increase [3] -1.87% | viability [4] 104% | viability [5] 98.7% | inhibition [6] 2.38% | RAM network inhibition [7] 3.49%

COC(=O)c1ccc(C2c3c(oc4cc(C)c(C)cc4c3=O)C(=O)N2CCCN(C)C)cc1 (configuration not stated)
inactive: growth inhibition [1] -7.92% | growth inhibition [2] -7.88% | viability increase [3] -2.2% | viability [4] 93.8% | viability [5] 87.7% | inhibition [6] 0.34% | RAM network inhibition [7] 3.78%

CC1CC(C)CN(C(=O)CSc2nnc(-c3ccc(Cl)s3)o2)C1 (configuration not stated)
inactive: growth inhibition [1] -4.71% | growth inhibition [2] -6.08% | viability increase [3] 2.04% | viability [4] 96.5% | viability [5] 92.4% | inhibition [6] 0.75% | RAM network inhibition [7] 2.52%

Cc1cc(/C=N/n2cnnc2)c(C)n1-c1ccc(OCc2ccc(F)cc2)cc1
active: viability [4] 10.2% | viability [5] 11.8%
inactive: growth inhibition [1] -2.2% | growth inhibition [2] 32.3% | viability increase [3] -5.79% | inhibition [6] 1.71% | RAM network inhibition [7] 8.48%

O=C(Cc1ccccc1)n1nc(-c2ccccc2)nc1NCc1ccco1
inactive: growth inhibition [1] -16.6% | growth inhibition [2] -14.8% | viability increase [3] -2.03% | viability [4] 99.5% | viability [5] 98.1% | inhibition [6] 1.27% | RAM network inhibition [7] 4.38%

Clc1ccc(C2CC(c3cccs3)n3ncnc3N2)c(Cl)c1 (configuration not stated)
inactive: growth inhibition [1] -5.32% | growth inhibition [2] 17.4% | viability increase [3] -4.06% | viability [4] 78.7% | viability [5] 69.3% | inhibition [6] 2.1% | RAM network inhibition [7] 2.15%

Cc1ccccc1C(=O)N1CCC(C(=O)Nc2cccc(F)c2)CC1
inactive: growth inhibition [1] -7.2% | growth inhibition [2] -1.04% | viability increase [3] -0.02% | viability [4] 98.1% | viability [5] 82.7% | inhibition [6] 1.3% | RAM network inhibition [7] 3.22%

CC1CCCCC1NC(=O)C1CCN(C(=O)c2sccc2-n2cccc2)CC1 (configuration not stated)
inactive: growth inhibition [1] -4.95% | growth inhibition [2] -6.6% | viability increase [3] -1.22% | viability [4] 105% | viability [5] 94.8% | inhibition [6] 2.28% | RAM network inhibition [7] 4.86%

Cc1ccc(S(=O)(=O)NCCCN2CCOCC2)c(C)c1
inactive: growth inhibition [1] -5.02% | growth inhibition [2] -7.8% | viability increase [3] -1.19% | viability [4] 96.8% | viability [5] 95.5% | inhibition [6] 2.29% | RAM network inhibition [7] 5.89%

COc1ccc(NC(=O)C2CCCN2S(=O)(=O)c2ccc(F)cc2)cc1 (configuration not stated)
inactive: growth inhibition [1] -11.8% | growth inhibition [2] -12.7% | viability increase [3] -0.14% | viability [4] 109% | viability [5] 99.2% | inhibition [6] 1.87% | RAM network inhibition [7] -1.32%

Cc1c(NC(=O)NCCN2C(=O)C3C4C=CC(C4)C3C2=O)c(=O)n(-c2ccccc2)n1C (configuration not stated)
inactive: growth inhibition [1] -9.82% | growth inhibition [2] -8.71% | viability increase [3] 0.15% | viability [4] 98.2% | viability [5] 99.8% | inhibition [6] 1.09% | RAM network inhibition [7] 4.55%

CC(C)CC(=O)Nc1ccc(C(=O)COc2ccc(-c3nnco3)cc2)cc1
inactive: growth inhibition [1] -0.165% | growth inhibition [2] -0.795% | viability increase [3] 0.84% | viability [4] 88% | viability [5] 87% | inhibition [6] 0.965% | RAM network inhibition [7] 2.46%

CCOc1cc(-c2nc(-c3ccncc3)no2)cc(OCC)c1OCC
inactive: growth inhibition [1] -5.04% | growth inhibition [2] -6.19% | viability increase [3] -5.6% | viability [4] 60.1% | viability [5] 65% | inhibition [6] 1.08% | RAM network inhibition [7] 5.16%

Oc1[nH]c2ccccc2c1C=Nc1ccc2c(c1)OCO2
inactive: growth inhibition [1] -18.5% | growth inhibition [2] -9.39% | viability increase [3] -5.2% | viability [4] 75% | viability [5] 71.4% | inhibition [6] 1.74% | RAM network inhibition [7] 1.86%

CC(C)N(CCc1ccncc1)C(=O)Nc1ccc(F)cc1
inactive: growth inhibition [1] 0.1% | growth inhibition [2] -7.37% | viability increase [3] -2.27% | viability [4] 102% | viability [5] 96.8% | inhibition [6] 1.21% | RAM network inhibition [7] 5.33%

CC(=O)c1ccc(NC(=O)CN2C(=O)COc3ccc(Cl)cc32)cc1
inactive: growth inhibition [1] -16.9% | growth inhibition [2] -13.2% | viability increase [3] -2.36% | viability [4] 84% | viability [5] 79.2% | inhibition [6] 2.46% | RAM network inhibition [7] 5.11%

Clc1ccc(Sc2oc(/C=N/n3cnnc3)cc2Br)cc1
inactive: growth inhibition [1] -0.475% | growth inhibition [2] 22.4% | viability increase [3] -8.12% | viability [4] 27.6% | viability [5] 50.5% | inhibition [6] 0.36% | RAM network inhibition [7] 1.69%
